Laboratory results reported in ChEMBL document CHEMBL3227917, “Structure-activity relationships of dimeric Catharanthus alkaloids. 2. Experimental antitumor activities of N-substituted deacetylvinblastine amide (vindesine) sulfates” (J Med Chem, 1979).

Tests used:
[1] = Antitumor activity against mouse P1534 cells allografted in DBA2 mouse assessed as tumor growth inhibition at 0.9 mg/kg, ip administered on days 1,5 and 9; assay type: functional; conditions: route intraperitoneal, read-out: TGI
Procedure, shortened: (§1)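 P1534(J) leukemia implanted sc in DBA2 mice; agent given ip on days 1, 5 and 9 at 1.6, 1.2, 0.9 and 0.6 mg/kg in a single experiment. Activity scored as growth inhibition, –, 0–25%; +, 26–50%; ++, 51–75%; +++, 76–100%.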

[2] = test system: B16; assay: Antitumor activity against mouse B16 cells allografted in C57BL/6 mouse assessed as prolongation of host survival at 0.90 mg/kg, ip administered on days 1,5 and 9; assay type: functional; conditions: route intraperitoneal
Procedure, shortened: (§2)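 B16 melanoma cells (10⁶ inoculum) implanted ip in C57BL/6 mice; groups of 10. Sulfate salts unless noted, given ip on days 1, 5 and 9. Single test. Survival prolongation is expressed as percent versus controls, with survivors counted on day 60. Toxic means deaths of ≥5 of 10 animals before the first control death.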

[3] = Antitumor activity against mouse Gardner lymphosarcoma allografted in C3H mouse assessed as tumor growth inhibition at 0.40 mg/kg, ip administered daily for 8 to 10 days; assay type: functional; conditions: route intraperitoneal, read-out: TGI
Procedure, shortened: (§3)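 Gardner lymphosarcoma in C3H mice; sulfate salts unless noted, given ip daily for 8–10 days, treatment starting 8 days after tumor implantation. Tumor growth inhibition scored as –, 0–25%; +, 26–50%; ++, 51–75%; +++, 76–100%; T, lethal to ≥5 of 10 animals per group. Average of one or more tests.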

[4] = test system: P388/VCR; assay: Antitumor activity against mouse P388/VCR cells allografted in CD2F1 mouse assessed as increase in host lifespan at 1.80 mg/kg, ip administered on days 1, 5 and 9; assay type: functional; conditions: dose 1.8 mg/kg; route intraperitoneal
Procedure, shortened: (§4)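 Groups of eight male CD2F1 mice, tested at the NCI. Compounds were given as sulfate salts, dosed in mg/kg ip on days 1, 5 and 9. Activity was read as percent increase in lifespan against the leukemia line.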

[5] = Antitumor activity against mouse Gardner lymphosarcoma allografted in C3H mouse assessed as tumor growth inhibition at 0.30 mg/kg, ip administered daily for 8 to 10 days; assay type: functional; conditions: route intraperitoneal, read-out: TGI; procedure, shortened: as §3
[6] = test system: P388/VCR; assay: Antitumor activity against mouse P388/VCR cells allografted in CD2F1 mouse assessed as increase in host lifespan at 1.08 mg/kg, ip administered on days 1, 5 and 9; assay type: functional; conditions: route intraperitoneal
Procedure, shortened: (§5)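 Groups of eight male CD2F1 mice bearing P388 leukemia, run at NCI. Sulfate salts given ip on days 1, 5 and 9. Read-out is percent increase in lifespan.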

[7] = test system: CHO; assay: Mitotic arrest in CHO cells assessed as increase in cell accumulation at 0.002 ug/ml; assay type: functional, Cricetulus griseus
Procedure, shortened: (§6)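 Chinese hamster ovary cells in tissue culture, scored for mitotic arrest as increase in cells in mitotic arrest over control: +++, 40–50%; ++, 15–40%; +, 10–15%; ±, 7–10%; –, 3–7%. Cytotoxicity noted separately.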

[8] = test system: CHO; assay: Mitotic arrest in CHO cells assessed as increase in cell accumulation at 0.02 ug/ml; assay type: functional, Cricetulus griseus; procedure, shortened: as §6
[9] = Toxicity in iv dosed mouse assessed as lethality; assay type: organism-based; conditions: in vivo
[10] = test system: Mus musculus; assay: Toxicity in CD2F1 mouse allografted with mouse P388/S cells at 3.00 mg/kg, ip administered on days 1, 5 and 9; assay type: organism-based; design: dose 3 mg/kg, route intraperitoneal; conditions: in vivo
[11] = test system: B16; assay: Antitumor activity against mouse B16 cells allografted in C57BL/6 mouse assessed as prolongation of host survival at 0.60 mg/kg, ip administered on days 1,5 and 9; assay type: functional; conditions: route intraperitoneal; procedure, shortened: as §2
[12] = Antitumor activity against mouse P1534 cells allografted in DBA2 mouse assessed as tumor growth inhibition at 0.6 mg/kg, ip administered on days 1,5 and 9; assay type: functional; conditions: route intraperitoneal, read-out: TGI; procedure, shortened: as §1
[13] = Antitumor activity against mouse P1534 cells allografted in DBA2 mouse assessed as tumor growth inhibition at 1.6 mg/kg, ip administered on days 1,5 and 9; assay type: functional; conditions: route intraperitoneal, read-out: TGI; procedure, shortened: as §1
[14] = test system: P388/VCR; assay: Antitumor activity against mouse P388/VCR cells allografted in B6D2F1 mouse assessed as increase in host lifespan at 0.60 mg/kg, ip administered on days 1, 5 and 9; assay type: functional; conditions: dose 0.6 mg/kg; route intraperitoneal
Procedure, shortened: (§7)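 P388/VCR leukemia in groups of 10 B6D2F1 mice, run at Lilly using the cell strain received from NCI. Sulfate salts given ip on days 1, 5 and 9. Read-out is percent increase in lifespan.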

[15] = test system: P388/VCR; assay: Antitumor activity against mouse P388/VCR cells allografted in B6D2F1 mouse assessed as increase in host lifespan at 1.20 mg/kg, ip administered on days 1, 5 and 9; assay type: functional; conditions: dose 1.2 mg/kg; route intraperitoneal; procedure, shortened: as §7
[16] = test system: P388/VCR; assay: Antitumor activity against mouse P388/VCR cells allografted in B6D2F1 mouse assessed as increase in host lifespan at 0.90 mg/kg, ip administered on days 1, 5 and 9; assay type: functional; conditions: dose 0.9 mg/kg; route intraperitoneal; procedure, shortened: as §7
[17] = Antitumor activity against mouse P1534 cells allografted in DBA2 mouse assessed as tumor growth inhibition at 1.2 mg/kg, ip administered on days 1,5 and 9; assay type: functional; conditions: route intraperitoneal, read-out: TGI; procedure, shortened: as §1
[18] = Antitumor activity against mouse Gardner lymphosarcoma allografted in C3H mouse assessed as tumor growth inhibition at 0.05 mg/kg, ip administered daily for 8 to 10 days; assay type: functional; conditions: route intraperitoneal, read-out: TGI; procedure, shortened: as §3
[19] = test system: P388/VCR; assay: Antitumor activity against mouse P388/VCR cells allografted in CD2F1 mouse assessed as increase in host lifespan at 0.648 mg/kg, ip administered on days 1, 5 and 9; assay type: functional; conditions: route intraperitoneal; procedure, shortened: as §5
[20] = test system: B16; assay: Antitumor activity against mouse B16 cells allografted in C57BL/6 mouse assessed as prolongation of host survival at 1.20 mg/kg, ip administered on days 1,5 and 9; assay type: functional; conditions: route intraperitoneal; procedure, shortened: as §2
[21] = Antitumor activity against mouse Gardner lymphosarcoma allografted in C3H mouse assessed as tumor growth inhibition at 0.10 mg/kg, ip administered daily for 8 to 10 days; assay type: functional; conditions: route intraperitoneal, read-out: TGI; procedure, shortened: as §3
[22] = test system: CHO; assay: Mitotic arrest in CHO cells assessed as increase in cell accumulation at 0.2 ug/ml; assay type: functional, Cricetulus griseus; procedure, shortened: as §6
[23] = Antitumor activity against mouse P388/VCR/I/63 cells allografted in Dublin-CDF1 mouse assessed as increase in host lifespan at 1.6 mg/kg, ip administered on days 1, 5 and 9; assay type: functional; conditions: route intraperitoneal
[24] = Antitumor activity against mouse P388/VCR/I/63 cells allografted in Dublin-CDF1 mouse assessed as increase in host lifespan at 1.0 mg/kg, ip administered on days 1, 5 and 9; assay type: functional; conditions: route intraperitoneal
[25] = Antitumor activity against mouse Gardner lymphosarcoma allografted in C3H mouse assessed as tumor growth inhibition at 0.20 mg/kg, ip administered daily for 8 to 10 days; assay type: functional; conditions: route intraperitoneal, read-out: TGI; procedure, shortened: as §3
[26] = Antitumor activity against mouse P388/VCR/I/63 cells allografted in Dublin-CDF1 mouse assessed as day of host death at 1.0 mg/kg, ip administered on days 1, 5 and 9 (reference value: 10 days); assay type: functional; conditions: route intraperitoneal
[27] = test system: P388/S; assay: Antitumor activity against mouse P388/S cells allografted in CD2F1 mouse assessed as increase in host lifespan at 1.80 mg/kg, ip administered on days 1, 5 and 9; assay type: functional; conditions: dose 1.8 mg/kg; route intraperitoneal; procedure, shortened: as §4
[28] = test system: P388/S; assay: Antitumor activity against mouse P388/S cells allografted in CD2F1 mouse assessed as increase in host lifespan at 1.08 mg/kg, ip administered on days 1, 5 and 9; assay type: functional; conditions: route intraperitoneal; procedure, shortened: as §5
[29] = test system: P388/S; assay: Antitumor activity against mouse P388/S cells allografted in CD2F1 mouse assessed as increase in host lifespan at 0.648 mg/kg, ip administered on days 1, 5 and 9; assay type: functional; conditions: route intraperitoneal; procedure, shortened: as §5
[30] = Antitumor activity against mouse P388/VCR/I/63 cells allografted in Dublin-CDF1 mouse assessed as increase in host lifespan at 0.7 mg/kg, ip administered on days 1, 5 and 9; assay type: functional; conditions: route intraperitoneal
[31] = test system: Mus musculus; assay: Toxicity in CD2F1 mouse allografted with mouse P388/VCR cells at 3.00 mg/kg, ip administered on days 1, 5 and 9; assay type: organism-based; design: dose 3 mg/kg, route intraperitoneal; conditions: in vivo
[32] = Antitumor activity against mouse P388/VCR/I/63 cells allografted in Dublin-CDF1 mouse assessed as day of host death at 1.6 mg/kg, ip administered on days 1, 5 and 9 (reference value: 10 days); assay type: functional; conditions: route intraperitoneal
[33] = Antitumor activity against mouse P388/VCR/I/63 cells allografted in Dublin-CDF1 mouse assessed as day of host death at 0.7 mg/kg, ip administered on days 1, 5 and 9 (reference value: 10 days); assay type: functional; conditions: route intraperitoneal

Compound: CC[C@]1(O)C[C@H]2CN(CCc3c([nH]c4ccccc34)[C@@](C(=O)OC)(c3cc4c(cc3OC)N(C)[C@H]3[C@@](O)(C(=O)NCCSSCCNC(=O)[C@@]5(O)[C@H](O)[C@]6(CC)C=CCN7CC[C@@]8(c9cc([C@@]%10(C(=O)OC)C[C@@H]%11CN(CCc%12c%10[nH]c%10ccccc%12%10)C[C@](O)(CC)C%11)c(OC)cc9N(C)[C@@H]58)[C@@H]76)[C@H](O)[C@]5(CC)C=CCN6CC[C@]43[C@@H]65)C2)C1.O=S(=O)(O)O
- inhibition in vivo at 0.9 mg/kg [1]: 51%
- survival at 0.9 mg/kg [2]: 170%
- inhibition in vivo at 0.4 mg/kg [3]: 76%
- Activity [4]: 33%
- inhibition in vivo at 0.3 mg/kg [5]: 76%
- Activity [6]: 46%
- Activity [7]: 3%
- Activity [8]: 10%
- LD50 [9]: 6.9 mg/kg
- Activity [10]: Toxic
- survival at 0.6 mg/kg [11]: 115%
- inhibition in vivo at 0.6 mg/kg [12]: 26%
- inhibition in vivo at 1.6 mg/kg [13]: 76%
- Activity [14]: 35%
- Activity [15]: 22%
- Activity [16]: 54%
- inhibition in vivo at 1.2 mg/kg [17]: 76%
- inhibition in vivo at 0.05 mg/kg [18]: 0%
- Activity [19]: 50%
- survival at 1.2 mg/kg [20]: 170%
- inhibition in vivo at 0.1 mg/kg [21]: 0%
- Activity [22]: 15%
- Activity [23]: 145%
- Activity [24]: 115%
- inhibition in vivo at 0.2 mg/kg [25]: 51%
- Activity [26]: 21.5 days
- Activity [27]: 50%
- Activity [28]: 96%
- Activity [29]: 129%
- Activity [30]: 85%
- Activity [31]: Toxic
- Activity [32]: 24.5 days
- Activity [33]: 18.5 days
